From ChEMBL document CHEMBL1128711, “Calcium entry blockers and activators: conformational and structural determinants of dihydropyrimidine calcium channel modulators” (J Med Chem, 1995)

Key:
[1] = organism: Oryctolagus cuniculus; experiment: In vitro contraction of rabbit aorta strips.; type: functional, organism-based
In short: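 Rabbit aortic strips first contracted with 110 mM KCl to check viability and set maximal force. After washout and full relaxation, strips were equilibrated in 10 mM KCl, then given cumulative concentrations of test compound. EC50 is the concentration giving 50% of the prior 110 mM KCl maximal force.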

[2] = organism: Oryctolagus cuniculus; experiment: In vitro inhibition of potassium-induced contractions in rabbit aorta strips.; type: functional, organism-based
In short: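 Rabbit aortic strips contracted with 110 mM KCl (equimolar replacement of NaCl), then exposed to cumulative concentrations of test compound.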

EC50 ([1]; Oryctolagus cuniculus, Aorta) | IC50 ([2]; Oryctolagus cuniculus, Aorta) | EC50 [1] | IC50 [2] | Structure (SMILES)
> 30 µM | > 30 µM | – | – | CSC1=NC(c2ccccc2SC)C2=C(O)OCC2=N1 (stereo not given)
> 30 µM | > 30 µM | – | – | CSC1=NC(c2cccc([N+](=O)[O-])c2SC)C2=C(O)OCC2=N1 (stereo not given)
> 30 µM | 2.27 µM | – | – | COC(=O)C1=C(C)N=C(SC)N[C@@H]1c1ccccc1SC
> 30 µM | 20 µM | – | – | COC(=O)C1=C(C)N=C(SC)NC1c1cc([N+](=O)[O-])ccc1SC (stereo not given)
> 30 µM | 0.036 µM | – | – | CSC1=NC2/C(=C(/O)OCCCCCSc3c2cccc3[N+](=O)[O-])C(C)=N1 (stereo not given)
> 30 µM | > 30 µM | – | – | CSC1=NC(c2cccc([N+](=O)[O-])c2)C2=C(O)OCC2=N1 (stereo not given)
> 30 µM | > 30 µM | – | – | CSC1=NC(c2cc([N+](=O)[O-])ccc2SC)C2=C(O)OCC2=N1 (stereo not given)
2.9 µM | 26 µM | – | – | CSC1=NC2/C(=C(/O)OCCCCCSc3ccc([N+](=O)[O-])cc32)C(C)=N1 (stereo not given)
> 30 µM | 20.6 µM | – | – | COC(=O)C1=C(C)N=C(SC)NC1c1ccccc1SC (stereo not given)
> 30 µM | – | – | – | COC(=O)C1=C(C)N=C(SC)NC1c1cccc([N+](=O)[O-])c1SC (stereo not given)
> 30 µM | 2.5 µM | – | – | COC(=O)C1=C(C)N=C(SC)NC1c1cccc([N+](=O)[O-])c1 (stereo not given)
0.046 µM | 17.1 µM | – | – | CO/C(O)=C1\C(C)=NC(C)=C([N+](=O)[O-])[C@H]1c1ccccc1C(F)(F)F
3.55 µM | > 30 µM | – | – | COC(=O)C1=C(C)N=C(SC)N[C@H]1c1ccccc1SC
17.3 µM | > 30 µM | – | – | CCCCSc1ccccc1C1N=C(SC)NC2=C1C(=O)OC2 (stereo not given)
– | – | 0.82 µM | 3.9 µM | CSC1=NC2/C(=C(/O)OCCCCCSc3ccccc32)C(C)=N1 (stereo in doubt; 15b)
– | – | > 30 µM | 0.1 µM | CSC1=NC2/C(=C(/O)OCCCCCSc3ccccc32)C(C)=N1 (stereo in doubt; 15b-A)
– | – | 0.59 µM | > 30 µM | CSC1=NC2/C(=C(/O)OCCCCCSc3ccccc32)C(C)=N1 (stereo in doubt; 15b-B)

Structure (SMILES) | EC50 ([1]; Oryctolagus cuniculus, Aorta) | IC50 ([2]; Oryctolagus cuniculus, Aorta) | EC50 [1] | IC50 [2]
COC(=O)C1=C(C)NC(C)=C(C(=O)OC)C1c1ccccc1[N+](=O)[O-] [NIFEDIPINE] | > 30 µM | 0.019 µM | – | –
